Screening data (PubChem)
In the library only some 2.3% were active in any assay of this set; here they are far more common.
PME-1 primary: PME-1 (human) inhibition | Q9Y570 | recombinant PME-1, FP-Rh probe fluorescence polarization | inhibition, % at 5.9 µM | actives 0.53% (n = 320,000) | AID 2130;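 active = inhibition above the campaign mean of all compounds plus 3 SD, cut at about 26% in these data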;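 note: competitive labeling of PME-1 active site by serine hydrolase directed probe; 0% = PME-1 with DMSO and 100% = wells lacking PME-1 enzyme; inhibitors block probe labeling so polarization falls and inhibition rises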
GSTO1 inh: GSTO1 inhibition, counter-screen for RBBP9 inhibitors. recombinant GSTO1, activity-based probe fluorescence polarization. inhibition, % at 5.96 µM. actives 1.1% (n = 300,000). AID 1974. P78417;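 active = inhibition above the campaign mean inhibition plus 3 SD, cut at about 35% in these data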;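 note: 0% = GSTO1-1 with DMSO and 100% = wells lacking GSTO1-1 enzyme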
Target sequence (P78417 whole entry, looked up): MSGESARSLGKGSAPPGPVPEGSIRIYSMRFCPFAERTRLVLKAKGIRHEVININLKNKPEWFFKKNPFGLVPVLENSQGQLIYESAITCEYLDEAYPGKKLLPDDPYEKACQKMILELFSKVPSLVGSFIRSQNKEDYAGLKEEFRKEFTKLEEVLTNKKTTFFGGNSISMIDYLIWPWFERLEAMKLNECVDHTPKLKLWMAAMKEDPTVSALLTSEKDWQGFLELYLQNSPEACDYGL
Fam108B counter: Fam108B inhibition, counter-screen for RBBP9 inhibitors; AID 1947; actives 0.33% (n = 300,000); inhibition, % at 9.51 µM; recombinant Fam108B, FP-Rh probe fluorescence polarization;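 active = inhibition above the screen mean inhibition plus 3 SD, computed separately per campaign, cut at about 18% in these data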;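 note: inhibitors lower polarization as less probe binds the enzyme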
RBBP9 inh: inhibitors of human serine hydrolase RBBP9; O75884; actives 0.2% (n = 220,000); recombinant RBBP9, FP-Rh probe fluorescence polarization; AID 1515; inhibition, % at 7.94 µM;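 active = inhibition above the campaign mean of all tested compounds plus 3 SD, cut at about 14% in these data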;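 note: plate controls were DMSO wells with RBBP9 for no effect and wells lacking RBBP9 protein for full effect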
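Measured by: FP readout at 525/598 nm; material: recombinant human RBBP9; also added: Serine-hydrolase probe FP-Rh, 375 nM pre-mixing; medium: Tris buffer pH 8.0, NaCl, Pluronic; replication: one well per compound; doses: one concentration, 7.94 µM nominal, 0.794% DMSO; timing: preincubation 30 min plus labeling 45 min at 25 °C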
PAD4 FP inh: inhibitors of human PAD4; Q9UM07; recombinant PAD4, RCA probe fluorescence polarization; inhibition, % at 6.36 µM; actives 0.41% (n = 330,000); AID 485272;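 active = percent inhibition above a cutoff equal to the mean of all tested compounds plus 3 SD, cut at about 15% in these data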;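 note: 0% = PAD4 with RCA probe and DMSO and 100% = probe without PAD4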
PRMT1 FP inh: PRMT1 (human) inhibition, primary screen. actives 1.3% (n = 370,000). Q99873. AID 652257. inhibition, % at 2.79 µM. recombinant PRMT1, activity-based probe fluorescence polarization;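 active = inhibition above about 21% made by adding two undisclosed values, limit read from the data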
Target sequence (Q99873 whole entry, looked up): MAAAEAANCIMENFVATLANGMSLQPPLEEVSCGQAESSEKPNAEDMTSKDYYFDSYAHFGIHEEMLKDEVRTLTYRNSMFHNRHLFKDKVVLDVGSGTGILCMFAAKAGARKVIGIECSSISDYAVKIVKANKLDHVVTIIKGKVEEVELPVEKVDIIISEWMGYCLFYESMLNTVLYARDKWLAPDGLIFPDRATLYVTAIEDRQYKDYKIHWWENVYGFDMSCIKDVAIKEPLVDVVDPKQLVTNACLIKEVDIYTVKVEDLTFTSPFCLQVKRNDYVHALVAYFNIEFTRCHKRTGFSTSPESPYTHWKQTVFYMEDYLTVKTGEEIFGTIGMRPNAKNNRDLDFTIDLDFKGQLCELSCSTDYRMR
RBBP9 confirm: confirmation of human RBBP9 inhibitors | shares compounds with RBBP9 inh | recombinant RBBP9, FP-Rh probe fluorescence polarization | inhibition, % at 7.94 µM | actives 36% (n = 410);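 active = inhibition above the hit cutoff derived for the primary screen, cut at about 15% in these data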;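 note: 0% = RBBP9 with DMSO and 100% = wells lacking RBBP9 protein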
* = called active by the depositor.

Results for O=[n+]1c2c(n([O-])c3cc(F)ccc31)CCCC2 ?
PME-1 primary: 1; GSTO1 inh: 6; Fam108B counter: -4; RBBP9 inh: -8; PAD4 FP inh: -16; PRMT1 FP inh: 9

What do the screens show for `N#CCn1c(Cc2ccccc2)nc2ccccc2c1=O`?
PRMT1 FP inh: 3

How did Nc1ccc(-c2cnc(-c3ccc(N)cc3)nc2)cc1 do in these assays?
PME-1 primary: 10; GSTO1 inh: -4; Fam108B counter: -6; RBBP9 inh: 4; PAD4 FP inh: -4; PRMT1 FP inh: -1

What do the screens show for `Cc1cccc(NS(=O)(=O)c2cc(NC(=O)CC(=O)c3ccc([N+](=O)[O-])cc3)ccc2C)c1`?
RBBP9 inh: 30*; RBBP9 confirm: 16*

Results for O=C(CSc1nccc(=O)[nH]1)NCc1ccc2c(c1)OCO2 ?
PME-1 primary: 5; GSTO1 inh: 5; Fam108B counter: 4; PAD4 FP inh: -2; PRMT1 FP inh: -1

Results for Cc1cc(OC(=O)C2CC2)c([N+](=O)[O-])c(=O)[nH]1 ?
PME-1 primary: -7; GSTO1 inh: 2; Fam108B counter: -1; RBBP9 inh: 5; PAD4 FP inh: -6; PRMT1 FP inh: 0

How did Cn1c(Oc2ccncc2)nc2cc(-c3ccsc3)sc2c1=O do in these assays?
PRMT1 FP inh: -1

What do the screens show for `CC(=O)OCC1=C(C(=O)O)N2C(=O)C(NC(=O)C(C)Cn3cc(Cl)cn3)C2SC1` (centres undefined)?
PME-1 primary: -4; GSTO1 inh: -3; Fam108B counter: 0; RBBP9 inh: -7; PAD4 FP inh: -2; PRMT1 FP inh: 19

What do the screens show for `Cc1ccc(S(=O)(=O)NCCC(=O)N2CCN(Cc3ccccc3)CC2)cc1`?
PME-1 primary: 0; GSTO1 inh: 6; Fam108B counter: 0; RBBP9 inh: 29*; PAD4 FP inh: -1; PRMT1 FP inh: 2; RBBP9 confirm: 6

How did COc1ccccc1N1CCN(C(=O)c2cn(Cc3ccccc3)nc2-c2cccnc2)CC1 do in these assays?
PME-1 primary: -6; PAD4 FP inh: -2; PRMT1 FP inh: -3

Results for S=c1[nH]nc(-c2cc(-c3ccccc3)n[nH]2)n1/N=C/c1c(Cl)cccc1Cl ?
PME-1 primary: 7; GSTO1 inh: 33; Fam108B counter: -1; RBBP9 inh: -4; PAD4 FP inh: 3; PRMT1 FP inh: 6

How did C/C(=N/NS(=O)(=O)c1ccc(C(C)(C)C)cc1)c1ccc2c(c1)OCO2 do in these assays?
PRMT1 FP inh: 1

How did COC(=O)C1C(=O)OC(C)(C)C1C(C)C(=O)c1ccccc1 (centres undefined) do in these assays?
PME-1 primary: -5; GSTO1 inh: 0; Fam108B counter: -2; RBBP9 inh: 14*; PAD4 FP inh: 2; PRMT1 FP inh: 0; RBBP9 confirm: 7

How did C=CCN1CC(c2nc3ccccc3n2Cc2cccc3ccccc23)CC1=O (centres undefined) do in these assays?
PME-1 primary: 10; GSTO1 inh: -1; Fam108B counter: 1; RBBP9 inh: -6; PAD4 FP inh: 1; PRMT1 FP inh: -4

How did CCOC(=O)C(C)(C)Sc1ncnc2nc[nH]c12 do in these assays?
PME-1 primary: 5; GSTO1 inh: -3; Fam108B counter: -1; RBBP9 inh: 16*; PAD4 FP inh: -3; PRMT1 FP inh: -1; RBBP9 confirm: 8

Results for O=C(C[n+]1ccc(C(=O)NCCCO)cc1)c1cccc(Br)c1 ?
PME-1 primary: -4; GSTO1 inh: 10; Fam108B counter: 2; RBBP9 inh: 63*; PAD4 FP inh: -2; PRMT1 FP inh: 0; RBBP9 confirm: 6

How did Cc1ccc2nsnc2c1NC(=O)c1cncc(Br)c1 do in these assays?
PME-1 primary: 2; GSTO1 inh: 19; Fam108B counter: -1; RBBP9 inh: -3; PAD4 FP inh: -5; PRMT1 FP inh: 4

Results for O=c1ccc(N=Nc2ccccc2)ccc1O ?
PME-1 primary: -1; GSTO1 inh: 33; Fam108B counter: 4; RBBP9 inh: 18*; PAD4 FP inh: 0; PRMT1 FP inh: 3; RBBP9 confirm: 4

What do the screens show for `CC(=O)Nc1c(F)cc(Br)cc1F`?
PME-1 primary: 2; GSTO1 inh: 1; Fam108B counter: 1; RBBP9 inh: 16*; PAD4 FP inh: 3; PRMT1 FP inh: 1; RBBP9 confirm: 9

What do the screens show for `CC(=O)c1ccc(OC(=O)C2CC(=O)N(c3cccc(C)c3)C2)cc1` (centres undefined)?
PME-1 primary: -1; GSTO1 inh: 6; Fam108B counter: 0; RBBP9 inh: 16*; PAD4 FP inh: -3; PRMT1 FP inh: 4; RBBP9 confirm: 4

What do the screens show for `Cc1cccc(N2CCN(C(=O)c3cc(S(=O)(=O)N(C)C)ccc3N3CCCC3)CC2)c1C`?
PME-1 primary: 1; GSTO1 inh: -6; Fam108B counter: 3; RBBP9 inh: 15*; PAD4 FP inh: -1; PRMT1 FP inh: 1; RBBP9 confirm: 2

Results for CN1CCCN(C(=O)c2cccc(Br)c2)CC1 ?
PME-1 primary: 6; GSTO1 inh: 0; Fam108B counter: -3; PAD4 FP inh: -4; PRMT1 FP inh: -3

Results for COC(=O)N1C[C@H](OCc2cn(-c3cc(Cl)cc(Cl)c3)nn2)[C@H](OCc2cn(-c3cc(Cl)cc(Cl)c3)nn2)C[C@@H]1c1ccccc1Br ?
PRMT1 FP inh: -2

Results for CCC(CC)C(=O)Nc1cc(OC)c(OC)cc1C(=O)O ?
PME-1 primary: 2; GSTO1 inh: -15; Fam108B counter: -1; RBBP9 inh: 11; PAD4 FP inh: 5; PRMT1 FP inh: -1

What do the screens show for `CN(C)Cc1c(O)ccc2ccccc12`?
PME-1 primary: 0; GSTO1 inh: 8; Fam108B counter: 1; RBBP9 inh: -6; PAD4 FP inh: -6; PRMT1 FP inh: -1

What do the screens show for `CCC(=O)Oc1ccc2c(C)cc(=O)oc2c1C(=O)CC`?
PME-1 primary: 2; GSTO1 inh: -4; Fam108B counter: -3; RBBP9 inh: 18*; PAD4 FP inh: -1; PRMT1 FP inh: -4; RBBP9 confirm: 11

What do the screens show for `O=C(CSc1ccc2ccccc2n1)c1ccccc1`?
PME-1 primary: 3; GSTO1 inh: 0; Fam108B counter: 1; RBBP9 inh: 18*; PAD4 FP inh: -1; PRMT1 FP inh: 3; RBBP9 confirm: 4

What do the screens show for `CNC(=O)C(=O)Nc1c(O)c2ccccc2[nH]c1=O`?
PME-1 primary: -1; GSTO1 inh: 3; Fam108B counter: 0; RBBP9 inh: 18*; PAD4 FP inh: 0; PRMT1 FP inh: 13; RBBP9 confirm: 3
